Consider eight compounds from ChEMBL document CHEMBL2169869, “Assay and inhibition of diacylglycerol lipase activity” (Bioorg Med Chem Lett, 2012).

Test [1] relates to Bacteria. As to the kind of experiment: Inhibition of bacterial lipoprotein lipase at 10 uM by FRET assay.
Test [2] deals with T1, Diacylglycerol lipase-alpha (Mus musculus) (UniProt Q6WQJ1).
T1 sequence (whole entry): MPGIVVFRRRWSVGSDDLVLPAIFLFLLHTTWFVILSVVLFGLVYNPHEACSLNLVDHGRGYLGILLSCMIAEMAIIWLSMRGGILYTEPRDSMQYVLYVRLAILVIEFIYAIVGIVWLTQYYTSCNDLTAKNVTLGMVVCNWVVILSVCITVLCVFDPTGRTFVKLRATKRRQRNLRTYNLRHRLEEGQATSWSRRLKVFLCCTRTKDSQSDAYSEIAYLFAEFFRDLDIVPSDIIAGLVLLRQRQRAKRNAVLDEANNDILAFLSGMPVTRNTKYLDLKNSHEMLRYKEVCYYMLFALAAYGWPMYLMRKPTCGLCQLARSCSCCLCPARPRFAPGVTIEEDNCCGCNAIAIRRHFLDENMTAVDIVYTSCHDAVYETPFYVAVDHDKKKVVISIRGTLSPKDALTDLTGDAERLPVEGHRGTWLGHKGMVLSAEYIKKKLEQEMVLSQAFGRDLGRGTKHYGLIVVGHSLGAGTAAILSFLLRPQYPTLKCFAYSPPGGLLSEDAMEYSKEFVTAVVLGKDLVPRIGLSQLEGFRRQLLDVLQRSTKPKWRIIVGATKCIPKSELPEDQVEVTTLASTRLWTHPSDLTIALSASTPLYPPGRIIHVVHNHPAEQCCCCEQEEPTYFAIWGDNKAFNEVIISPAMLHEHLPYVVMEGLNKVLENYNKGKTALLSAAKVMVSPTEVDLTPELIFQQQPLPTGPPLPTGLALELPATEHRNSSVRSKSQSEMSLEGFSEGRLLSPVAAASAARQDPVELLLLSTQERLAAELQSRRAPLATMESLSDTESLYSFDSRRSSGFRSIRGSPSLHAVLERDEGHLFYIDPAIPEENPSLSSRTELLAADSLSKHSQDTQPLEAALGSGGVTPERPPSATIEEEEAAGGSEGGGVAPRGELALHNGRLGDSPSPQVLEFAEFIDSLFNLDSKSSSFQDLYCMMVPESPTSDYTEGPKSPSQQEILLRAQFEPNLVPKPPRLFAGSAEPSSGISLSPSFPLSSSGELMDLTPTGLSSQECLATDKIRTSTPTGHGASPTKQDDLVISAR
As to the kind of experiment: Inhibition of mouse DAGLalpha expressed in HEK293T cell membrane using [14C]SAG substrate at 10 nM by scintillation counting based radio-TLC assay. It is filed as cell membranes. Particulars: HEK-293T.

In test [3] the target is T2, Fatty-acid amide hydrolase 1 (Rattus norvegicus, UniProt P97612).
T2 sequence (P97612 whole entry): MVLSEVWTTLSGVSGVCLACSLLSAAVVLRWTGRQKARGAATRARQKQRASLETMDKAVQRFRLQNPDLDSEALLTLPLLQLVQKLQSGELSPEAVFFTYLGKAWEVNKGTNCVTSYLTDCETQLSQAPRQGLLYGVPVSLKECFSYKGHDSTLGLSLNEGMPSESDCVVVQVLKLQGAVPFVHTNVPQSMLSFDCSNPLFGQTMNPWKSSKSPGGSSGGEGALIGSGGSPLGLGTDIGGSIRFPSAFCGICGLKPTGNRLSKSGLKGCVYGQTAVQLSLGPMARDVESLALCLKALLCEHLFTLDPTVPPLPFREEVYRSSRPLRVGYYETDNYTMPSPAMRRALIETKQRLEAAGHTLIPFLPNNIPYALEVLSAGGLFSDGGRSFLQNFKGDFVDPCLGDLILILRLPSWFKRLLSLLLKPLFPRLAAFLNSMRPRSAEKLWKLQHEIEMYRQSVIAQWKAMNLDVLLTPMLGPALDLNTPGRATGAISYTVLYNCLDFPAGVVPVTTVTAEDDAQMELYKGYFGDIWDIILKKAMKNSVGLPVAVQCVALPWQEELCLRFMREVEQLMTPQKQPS
As to the kind of experiment: Inhibition of rat histidine tagged FAAH expressed in Escherichia coli by coumarin ester substrate fluorescence assay.

The species named for test [4] is Sus scrofa. The experiment in a line: Inhibition of porcine pancreatic lipase type 2 at 10 uM by FRET assay.
Test [5] addresses T3, Monoglyceride lipase (Homo sapiens) (UniProt Q99685).
T3 sequence (whole entry): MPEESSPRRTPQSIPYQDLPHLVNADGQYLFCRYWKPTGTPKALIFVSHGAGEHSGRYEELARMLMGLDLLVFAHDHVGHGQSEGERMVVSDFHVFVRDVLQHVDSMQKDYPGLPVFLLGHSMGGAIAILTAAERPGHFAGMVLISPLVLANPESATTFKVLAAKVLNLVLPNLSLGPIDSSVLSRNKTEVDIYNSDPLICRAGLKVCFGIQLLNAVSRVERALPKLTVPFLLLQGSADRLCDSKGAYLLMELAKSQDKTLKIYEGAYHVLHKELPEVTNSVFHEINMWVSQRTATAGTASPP
As to the kind of experiment: Inhibition of human N-terminal histidine tagged full length MAGL expressed in Escherichia coli at 100 nM by coumarin ester substrate fluorescence assay.

The target in test [6] is T3, Monoglyceride lipase (Homo sapiens). As to the kind of experiment: Inhibition of human N-terminal histidine tagged full length MAGL expressed in Escherichia coli at 10 uM by coumarin ester substrate fluorescence assay.
Test [7] has as its target T4, Fatty-acid amide hydrolase 1 (Rattus norvegicus) (UniProt P97612).
T4 sequence (whole entry): T2 sequence (P97612 whole entry)
As to the kind of experiment: Inhibition of rat histidine tagged FAAH expressed in Escherichia coli at 1 uM by coumarin ester substrate fluorescence assay.

Test [8] addresses T4, Fatty-acid amide hydrolase 1 (Rattus norvegicus). The experiment in a line: Inhibition of rat histidine tagged FAAH expressed in Escherichia coli at 10 uM by coumarin ester substrate fluorescence assay.
Test [9] addresses T5, Diacylglycerol lipase-alpha (Homo sapiens) (UniProt Q9Y4D2).
T5 sequence (whole entry): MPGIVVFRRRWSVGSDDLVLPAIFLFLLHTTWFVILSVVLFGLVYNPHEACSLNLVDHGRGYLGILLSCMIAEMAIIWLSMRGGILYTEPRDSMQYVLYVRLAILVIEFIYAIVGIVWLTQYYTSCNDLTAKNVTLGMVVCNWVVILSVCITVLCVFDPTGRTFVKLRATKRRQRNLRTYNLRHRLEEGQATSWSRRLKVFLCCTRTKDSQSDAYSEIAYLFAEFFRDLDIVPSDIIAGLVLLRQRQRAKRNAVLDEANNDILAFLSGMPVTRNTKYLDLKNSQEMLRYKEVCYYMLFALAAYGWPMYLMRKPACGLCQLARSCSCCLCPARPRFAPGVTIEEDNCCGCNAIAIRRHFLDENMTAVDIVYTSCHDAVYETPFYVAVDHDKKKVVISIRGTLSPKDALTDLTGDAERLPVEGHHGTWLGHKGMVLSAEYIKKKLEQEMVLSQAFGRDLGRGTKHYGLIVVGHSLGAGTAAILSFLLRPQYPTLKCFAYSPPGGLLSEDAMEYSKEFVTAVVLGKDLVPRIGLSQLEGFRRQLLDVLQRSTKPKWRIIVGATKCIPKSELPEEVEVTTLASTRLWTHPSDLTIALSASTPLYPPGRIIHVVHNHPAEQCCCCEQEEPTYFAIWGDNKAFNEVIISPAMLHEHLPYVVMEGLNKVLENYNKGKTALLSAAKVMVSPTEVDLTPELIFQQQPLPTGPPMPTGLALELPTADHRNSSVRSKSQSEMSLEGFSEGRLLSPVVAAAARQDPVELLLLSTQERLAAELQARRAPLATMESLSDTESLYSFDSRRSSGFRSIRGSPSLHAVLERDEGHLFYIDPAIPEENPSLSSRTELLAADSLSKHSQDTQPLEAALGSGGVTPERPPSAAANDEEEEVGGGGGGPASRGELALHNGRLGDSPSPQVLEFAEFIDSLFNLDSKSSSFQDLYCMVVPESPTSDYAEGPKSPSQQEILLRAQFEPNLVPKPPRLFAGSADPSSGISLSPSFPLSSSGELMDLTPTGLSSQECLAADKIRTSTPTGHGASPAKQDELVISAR
As to the kind of experiment: Inhibition of human DAGLalpha expressed in HEK293T cell membrane using [14C]SAG substrate at 10 uM in presence of 0.015% Triton X-100 by scintillation counting based radio-TLC assay. The note with it: HEK-293T. The test is classed as cell membranes. The procedure, abridged: (§1)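 Sonicated HEK293T protein (100 μg) in 50 mM Tris pH 7.4 with 10 mM CaCl2. Inhibitor in DMSO (10% DMSO standard) preincubated 15 min at 37 °C. [14C]SAG was added to 20 μM final for 20 min at 37 °C, with Triton X-100 where the line states it. Quenched with 2:1 CHCl3/MeOH. Silica TLC in CHCl3/MeOH/NH4OH 86:14:0.75, then 12 h phosphorimaging. Activity = (2-AG+AA)/(2-AG+AA+SAG). Background-subtracted; n=1–2.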

Test [10] has as its target T5, Diacylglycerol lipase-alpha (Homo sapiens). The experiment in a line: Inhibition of human DAGLalpha expressed in HEK293T cell membrane using [14C]SAG substrate at 10 uM using JZL184 pretreated protein in detergent free solution by […]. It is filed as cell-based. Particulars: HEK-293T.
For test [11] the target is unchanged. The experiment in a line: Inhibition of human DAGLalpha expressed in HEK293T cell membrane using [14C]SAG substrate at 10 uM in detergent free solution by […]. The test is classed as cell-based. Particulars: HEK-293T.
For test [12], the target named is T1, Diacylglycerol lipase-alpha (Mus musculus). The experiment in a line: Inhibition of mouse DAGLalpha expressed in HEK293T cell membrane using [14C]SAG substrate at 10000 nM by scintillation counting based radio-TLC assay. It is filed as cell membranes. Particulars: HEK-293T.
Test [13] addresses T5, Diacylglycerol lipase-alpha (Homo sapiens). As to the kind of experiment: Inhibition of human DAGLalpha expressed in HEK293T cell membrane using [14C]SAG substrate at 10 uM in detergent free solution by scintillation counting based radio-TLC assay. Particulars: HEK-293T.
For test [14] the target is unchanged. As to the kind of experiment: Inhibition of human DAGLalpha expressed in HEK293T cell membrane using [14C]SAG substrate at 10 uM in detergent free solution using JZL184 pretreated protein by scintillation counting based radio-TLC assay. It is filed as cell membranes. Particulars: HEK-293T. In a few lines:
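Same hDAGLα radio-TLC as above: Tris/CaCl2 pH 7.4, 15 min inhibitor preincubation at 37 °C, 20 μM [14C]SAG for 20 min at 37 °C, TLC with phosphorimaging, activity as (2-AG+AA)/total label.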

Test [15] shares this target. As to the kind of experiment: Inhibition of human DAGLalpha expressed in HEK293T cell membrane using [14C]SAG substrate at 10 uM in presence of 0.05% Triton X-100 by scintillation counting based radio-TLC assay. It is filed as cell membranes. Particulars: HEK-293T. The procedure, abridged:
as §1

For test [16] the target is unchanged. The experiment in a line: Inhibition of human DAGLalpha expressed in HEK293T cell membrane using [14C]SAG substrate at 10 uM in presence of 0.05% Triton X-100 by […]. The test is classed as cell-based. The note with it: HEK-293T.
Test [17] concerns the target T6, Diacylglycerol lipase-alpha (Homo sapiens, UniProt Q9Y4D2).
T6 sequence (Q9Y4D2 whole entry): T5 sequence (whole entry)
The experiment in a line: Inhibition of human DAGLalpha.

Molecules are shown by their SMILES. Activity calls are given as the source filed them. The rule behind the calls is not given here. Where only a bound is given, the exact number is not on record here.

A word on the inhibition: it is the change of the read-out against control, counted positive when it falls. What is called IC50 is the midpoint of a concentration-inhibition curve. Read a low IC50 as greater potency. Turning to `O=S(=O)(F)Cc1ccccc1` [PHENYLMETHYLSULFONYLFLUORIDE], the inhibition in test [1] was < 0%. The inhibition result in test [2] is “inactive”. In addition, the IC50 in test [3] was 833 nM.
With `CCCCCCC[C@H]1OC(=O)[C@H]1CCCCCC` (racemic), the inhibition stood at 94% in test [4]; 33% in [1]; 66% in test [5]; 100% in test [6]; 13% in test [7]; 94% in test [8]. The inhibition came out at 25% in test [9] and 65% in test [10].
Take `O=C(Oc1ccc([N+](=O)[O-])cc1)N1CCN(Cc2cccc(Oc3ccccc3)c2)CC1`: the inhibition was 43% in test [4]; < 0% in test [1]; 84% in test [11]; 10% in [12]; 55% in test [10]. Besides, the inhibition entry in [2] and in [13] was “inactive” each time.
Turning to `NC(=O)c1cccc(-c2cccc(OC(=O)NC3CCCCC3)c2)c1`, the inhibition in test [4] is 68%; in test [1], 21%; in [11], 22%; in test [12] it was < 0%; in test [6], 18%; in [10], 7%. The inhibition result in test [2] and in test [13] was “inactive” in each case.
On to `O=C(N[C@H]1COC1=O)OCc1ccccc1`, for which the inhibition in [4] is < 0%; in test [1], < 0%; in test [11], 17%; in test [6] it was 13%; in test [8], 10%; in test [14], < 0%. For the same compound, the inhibition in test [10] was determined as 7%. In addition, the inhibition entry in test [2] and in test [13] was “inactive” in each case.
For `CCCCCCCCCCCCCC1CC(=O)O1` (racemic), the inhibition in test [4] was 38%; in [1], < 0%; in test [11], 14%; in test [12], < 0%; in test [6], 4%; in test [8] it was 10%. Besides, the values for the inhibition in test [9], in test [15] and in test [16] were 45%, 25% and 72%, respectively.
As for `O=C(NCCCCCCNC(=O)ON=C1CCCCC1)ON=C1CCCCC1`, the inhibition was 78% in [4]; < 0% in test [1]; 70% in test [11]; 22% in test [6]; 95% in test [8]; 30% in test [13]. Also, in [10], the inhibition turned out to be 40%. Besides, the IC50 in test [3] was 2240 nM; in test [17], 65000 nM.
As to `CCCCCCC[C@@H]1OC(=O)[C@H]1CCCCCC` (racemic), the inhibition was determined as 96% in [4]; 67% in test [1]; 55% in test [6]; 79% in test [8]; 37% in [9]; 69% in [10].
